Tests used:
[1] = test system: ASPC1; assay: Antiproliferative activity against human Aspc-1 cells after 72 hrs by MTT assay; format: functional, cell-based; conditions: ASPC1, 72 h
Outline: (§1)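 Cells grown in DMEM with 10% FBS and 1% penicillin-streptomycin at 37 °C, 5% CO2. Seeded at 4,000 to 5,000 cells/well, cultured one day, then exposed to compounds for 72 h at 1.25 to 40 μmol/L, five replicates per concentration. MTT absorbance read at 570 nm. IC50 from five-point dose-response curves; mean of at least three separate experiments.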

[2] = test system: BXPC-3; assay: Antiproliferative activity against human BxPC3 cells after 72 hrs by MTT assay; format: functional, cell-based; conditions: BXPC-3, 72 h; outline: as §1
[3] = test system: PANC-1; assay: Antiproliferative activity against human PANC1 cells after 72 hrs by MTT assay; format: functional, cell-based; conditions: PANC-1, 72 h; outline: as §1
[4] = Antiproliferative activity against human HPDE6c7 cells after 72 hrs by MTT assay; format: cell-based; conditions: HPDE6c7, 72 h; outline: as §1
[5] = test system: ASPC1; assay: Antiproliferative activity against human Aspc-1 cells assessed as cell viability at 0.5 uM after 48 hrs by MTT assay (reference value: 98.1%); format: functional; conditions: ASPC1, 48 h, read-out: Activity
[6] = test system: ASPC1; assay: Induction of apoptosis in human Aspc-1 cells assessed as necrotic cells at 2.5 uM after 72 hrs by Annexin V-FITC/propidium iodide staining-based flow cytometry (reference value: 0%); format: functional
Outline: (§2)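 AsPC-1 cells (3 to 5×10^5 per well) were treated with DMSO solvent control or compound for 72 h in medium with 5% FBS. Cells were then stained with Annexin V-FITC and propidium iodide and analysed by flow cytometry. One representative experiment shown.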

[7] = test system: ASPC1; assay: Induction of apoptosis in human Aspc-1 cells assessed as viable cells at 2.5 uM after 72 hrs by Annexin V-FITC/propidium iodide staining-based flow cytometry (reference value: 100%); format: functional; conditions: ASPC1, 72 h, read-out: Activity; outline: as §2
[8] = test system: ASPC1; assay: Induction of apoptosis in human Aspc-1 cells assessed as early apoptotic cells at 5 uM after 72 hrs by Annexin V-FITC/propidium iodide staining-based flow cytometry (reference value: 0%); format: functional; outline: as §2
[9] = test system: ASPC1; assay: Induction of apoptosis in human Aspc-1 cells assessed as viable cells at 5 uM after 72 hrs by Annexin V-FITC/propidium iodide staining-based flow cytometry (reference value: 100%); format: functional; conditions: ASPC1, 72 h, read-out: Activity; outline: as §2
[10] = test system: ASPC1; assay: Induction of apoptosis in human Aspc-1 cells assessed as early apoptotic cells at 10 uM after 72 hrs by Annexin V-FITC/propidium iodide staining-based flow cytometry (reference value: 0%); format: functional; outline: as §2
[11] = test system: ASPC1; assay: Induction of apoptosis in human Aspc-1 cells assessed as late apoptotic cells at 10 uM after 72 hrs by Annexin V-FITC/propidium iodide staining-based flow cytometry (reference value: 0%); format: functional; outline: as §2
[12] = test system: ASPC1; assay: Induction of apoptosis in human Aspc-1 cells assessed as viable cells at 10 uM after 72 hrs by Annexin V-FITC/propidium iodide staining-based flow cytometry (reference value: 100%); format: functional; conditions: ASPC1, 72 h, read-out: Activity; outline: as §2
[13] = test system: ASPC1; assay: Cell cycle arrest in human Aspc-1 cells assessed as accumulation at S phase at 1 uM after 72 hrs by propidium iodide staining-based flow cytometry (reference value: 59.70%); format: functional
[14] = test system: ASPC1; assay: Cell cycle arrest in human Aspc-1 cells assessed as accumulation at G0/G1 phase at 2.5 uM after 72 hrs by propidium iodide staining-based flow cytometry (reference value: 39.41%); format: functional
[15] = test system: ASPC1; assay: Cell cycle arrest in human Aspc-1 cells assessed as accumulation at G2/M phase at 2.5 uM after 72 hrs by propidium iodide staining-based flow cytometry (reference value: 0.89%); format: functional
[16] = test system: ASPC1; assay: Cell cycle arrest in human Aspc-1 cells assessed as accumulation at S phase at 5 uM after 72 hrs by propidium iodide staining-based flow cytometry (reference value: 59.70%); format: functional
[17] = test system: ASPC1; assay: Cell cycle arrest in human Aspc-1 cells assessed as accumulation at G2/M phase at 5 uM after 72 hrs by propidium iodide staining-based flow cytometry (reference value: 0.89%); format: functional
[18] = molecular target: Focal adhesion kinase 1 (Homo sapiens, UniProt Q05397); assay: Inhibition of recombinant full length GST-tagged human FAK expressed in baculovirus expression system at 100 nM relative to control
Outline: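 SelectScreen biochemical kinase profiling service; percent inhibition of each kinase at a single compound concentration of 100 nM.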

[19] = molecular target: Epidermal growth factor receptor (Homo sapiens) (UniProt P00533); assay: Inhibition of recombinant GST-tagged human EGFR cytoplasmic domain (668 to 1210 residues) expressed in baculovirus expression system at 100 nM relative to control
Outline: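 Part of a small kinase-panel profile run by an outsourced biochemical profiling service. The test compound was given at a single concentration of 100 nM, and activity was reported as percent inhibition rate.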

[20] = test system: ASPC1; assay: Antiproliferative activity against human Aspc-1 cells assessed as cell viability at 0.5 uM after 72 hrs by MTT assay (reference value: 97%); format: functional; conditions: ASPC1, 72 h, read-out: Activity
[21] = test system: ASPC1; assay: Antiproliferative activity against human Aspc-1 cells assessed as cell viability at 4 uM after 24 hrs by MTT assay (reference value: 100%); format: functional; conditions: ASPC1, 24 h, read-out: Activity
[22] = test system: ASPC1; assay: Antiproliferative activity against human Aspc-1 cells assessed as cell viability at 8 uM after 24 hrs by MTT assay (reference value: 100%); format: functional; conditions: ASPC1, 24 h, read-out: Activity
[23] = test system: ASPC1; assay: Antiproliferative activity against human Aspc-1 cells assessed as cell viability at 8 uM after 48 hrs by MTT assay (reference value: 98.1%); format: functional; conditions: ASPC1, 48 h, read-out: Activity
[24] = test system: BXPC-3; assay: Antiproliferative activity against human BxPC3 cells assessed as cell viability at 0.5 uM after 24 hrs by MTT assay (reference value: 100%); format: functional; conditions: BXPC-3, 24 h, read-out: Activity
[25] = test system: BXPC-3; assay: Antiproliferative activity against human BxPC3 cells assessed as cell viability at 0.5 uM after 48 hrs by MTT assay (reference value: 98.8%); format: functional; conditions: BXPC-3, 48 h, read-out: Activity
[26] = test system: BXPC-3; assay: Antiproliferative activity against human BxPC3 cells assessed as cell viability at 0.5 uM after 72 hrs by MTT assay (reference value: 97%); format: functional; conditions: BXPC-3, 72 h, read-out: Activity
[27] = test system: PANC-1 (human); assay: Antiproliferative activity against human PANC-1 cells assessed as cell viability at 4 uM after 72 hrs by MTT assay (reference value: 97%); conditions: PANC-1, 72 h
[28] = test system: PANC-1 (human); assay: Antiproliferative activity against human PANC-1 cells assessed as cell viability at 8 uM after 24 hrs by MTT assay (reference value: 100%); conditions: PANC-1, 24 h
[29] = test system: PANC-1 (human); assay: Antiproliferative activity against human PANC-1 cells assessed as cell viability at 4 uM after 48 hrs by MTT assay (reference value: 98.8%); conditions: PANC-1, 48 h

Chain of Epidermal growth factor receptor (Homo sapiens) (P00533 whole entry, the tested form may be a part): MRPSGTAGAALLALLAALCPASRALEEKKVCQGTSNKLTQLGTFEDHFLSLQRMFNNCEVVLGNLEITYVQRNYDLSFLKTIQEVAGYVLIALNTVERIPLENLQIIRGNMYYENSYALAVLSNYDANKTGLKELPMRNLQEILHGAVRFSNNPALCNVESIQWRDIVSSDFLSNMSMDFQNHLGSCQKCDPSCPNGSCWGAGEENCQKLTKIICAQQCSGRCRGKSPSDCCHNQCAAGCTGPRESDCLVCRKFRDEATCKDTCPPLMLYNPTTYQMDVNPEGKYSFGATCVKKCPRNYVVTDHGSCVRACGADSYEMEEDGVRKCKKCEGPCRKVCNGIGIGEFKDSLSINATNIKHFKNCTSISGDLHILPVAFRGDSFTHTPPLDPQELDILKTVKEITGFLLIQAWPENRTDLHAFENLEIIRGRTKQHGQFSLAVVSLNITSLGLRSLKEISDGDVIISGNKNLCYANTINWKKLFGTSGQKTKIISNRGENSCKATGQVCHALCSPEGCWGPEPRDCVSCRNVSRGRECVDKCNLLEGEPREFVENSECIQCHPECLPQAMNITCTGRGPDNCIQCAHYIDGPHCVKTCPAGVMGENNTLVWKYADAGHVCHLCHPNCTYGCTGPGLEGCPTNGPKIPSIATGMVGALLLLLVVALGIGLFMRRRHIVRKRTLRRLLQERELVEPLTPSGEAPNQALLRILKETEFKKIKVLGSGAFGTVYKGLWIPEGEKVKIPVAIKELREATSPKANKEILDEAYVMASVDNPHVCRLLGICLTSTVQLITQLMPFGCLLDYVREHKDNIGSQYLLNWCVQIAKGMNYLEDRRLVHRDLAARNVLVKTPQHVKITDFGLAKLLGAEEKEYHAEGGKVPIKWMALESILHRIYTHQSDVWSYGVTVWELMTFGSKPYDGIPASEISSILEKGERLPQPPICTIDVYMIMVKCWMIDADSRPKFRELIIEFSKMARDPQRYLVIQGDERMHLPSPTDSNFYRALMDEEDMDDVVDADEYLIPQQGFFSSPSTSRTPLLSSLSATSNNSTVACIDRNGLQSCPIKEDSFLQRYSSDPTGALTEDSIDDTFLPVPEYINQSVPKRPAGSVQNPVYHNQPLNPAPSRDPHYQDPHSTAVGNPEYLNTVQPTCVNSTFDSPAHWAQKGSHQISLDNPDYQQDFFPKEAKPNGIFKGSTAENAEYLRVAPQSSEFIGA
Chain of Focal adhesion kinase 1 (Q05397 2-1052 limits assumed): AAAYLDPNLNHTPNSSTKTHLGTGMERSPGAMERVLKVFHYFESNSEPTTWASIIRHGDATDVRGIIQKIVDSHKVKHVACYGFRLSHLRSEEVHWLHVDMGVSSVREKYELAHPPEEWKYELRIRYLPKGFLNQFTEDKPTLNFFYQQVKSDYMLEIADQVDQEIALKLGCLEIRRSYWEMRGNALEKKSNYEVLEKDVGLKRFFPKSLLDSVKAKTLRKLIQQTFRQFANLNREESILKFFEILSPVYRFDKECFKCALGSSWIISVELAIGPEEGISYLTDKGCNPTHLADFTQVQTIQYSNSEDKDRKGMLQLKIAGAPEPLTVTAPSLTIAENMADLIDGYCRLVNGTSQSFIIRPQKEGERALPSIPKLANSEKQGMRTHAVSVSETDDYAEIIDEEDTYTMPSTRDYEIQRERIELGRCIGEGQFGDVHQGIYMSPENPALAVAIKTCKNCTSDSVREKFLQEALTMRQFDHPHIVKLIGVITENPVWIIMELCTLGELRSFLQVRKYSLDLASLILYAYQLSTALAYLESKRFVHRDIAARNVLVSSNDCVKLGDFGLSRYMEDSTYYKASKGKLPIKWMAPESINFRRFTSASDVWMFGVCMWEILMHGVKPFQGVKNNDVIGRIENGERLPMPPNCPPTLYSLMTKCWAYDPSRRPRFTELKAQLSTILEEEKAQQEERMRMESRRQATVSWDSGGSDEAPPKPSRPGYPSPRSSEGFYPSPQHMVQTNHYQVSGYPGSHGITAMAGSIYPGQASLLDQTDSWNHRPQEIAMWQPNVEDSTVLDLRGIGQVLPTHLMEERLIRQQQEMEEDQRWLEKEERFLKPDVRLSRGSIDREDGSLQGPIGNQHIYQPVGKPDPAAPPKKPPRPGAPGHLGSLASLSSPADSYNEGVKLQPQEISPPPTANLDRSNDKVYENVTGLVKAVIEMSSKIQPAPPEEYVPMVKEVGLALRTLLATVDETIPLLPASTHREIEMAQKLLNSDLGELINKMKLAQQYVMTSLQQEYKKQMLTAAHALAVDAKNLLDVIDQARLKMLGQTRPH

Structure (SMILES): CCOP(=O)(CCCOc1ccc(Nc2ncc([N+](=O)[O-])c(Nc3ccccc3C(=O)NC)n2)cc1)N1CCOCC1 (centres undefined)
- IC50 [1]: 1660 nM
- IC50 [2]: 570 nM
- IC50 [3]: > 40000 nM
- IC50 [4]: > 20000 nM
- viability at 0.5 µM [5]: 97.4%
- Activity [6]: 2.9%
- viability at 2.5 µM [7]: 55.3%
- Activity [8]: 16.3%
- viability at 5 µM [9]: 40.1%
- Activity [10]: 16.6%
- Activity [11]: 75.3%
- viability at 10 µM [12]: 7.7%
- Activity [13]: 48.41%
- Activity [14]: 38.18%
- Activity [15]: 16.54%
- Activity [16]: 37.82%
- Activity [17]: 22.11%
- inhibition [18]: 92%
- inhibition [19]: 22%
- viability at 0.5 µM [20]: 94.4%
- viability at 4 µM [21]: 68%
- viability at 8 µM [22]: 56.8%
- viability at 8 µM [23]: 30.2%
- viability at 0.5 µM [24]: 98%
- viability at 0.5 µM [25]: 96.7%
- viability at 0.5 µM [26]: 69.8%
- viability at 4 µM [27]: 58.4%
- viability at 8 µM [28]: 87.3%
- viability at 4 µM [29]: 61.6%

Reference: ChEMBL document CHEMBL4177662, “Phosphamide-containing diphenylpyrimidine analogues (PA-DPPYs) as potent focal adhesion kinase (FAK) inhibitors with enhanced activity against pancreatic cancer cell lines” (Bioorg Med Chem, 2017)
